TRPC4 act: activators of mouse TRPC4 channel, primary screen, Fluo4 calcium, HEK293 TRPC4beta/mu-opioid cells | Short transient receptor potential channel 4 (Mus musculus), Q9QUQ5 | Fluo4 calcium fluorescence; stronger effect = higher value | B-score at 10 µM | 0.49% of 310,000 active | AID 2237, 2010;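 active = B-score above 5 SD of library B-scores, and initial fluorescence ratio not above library mean plus 5 SD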;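 note: positive B-score marks a calcium rise read as TRPC4 activation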
Target sequence (Q9QUQ5 whole entry, looked up): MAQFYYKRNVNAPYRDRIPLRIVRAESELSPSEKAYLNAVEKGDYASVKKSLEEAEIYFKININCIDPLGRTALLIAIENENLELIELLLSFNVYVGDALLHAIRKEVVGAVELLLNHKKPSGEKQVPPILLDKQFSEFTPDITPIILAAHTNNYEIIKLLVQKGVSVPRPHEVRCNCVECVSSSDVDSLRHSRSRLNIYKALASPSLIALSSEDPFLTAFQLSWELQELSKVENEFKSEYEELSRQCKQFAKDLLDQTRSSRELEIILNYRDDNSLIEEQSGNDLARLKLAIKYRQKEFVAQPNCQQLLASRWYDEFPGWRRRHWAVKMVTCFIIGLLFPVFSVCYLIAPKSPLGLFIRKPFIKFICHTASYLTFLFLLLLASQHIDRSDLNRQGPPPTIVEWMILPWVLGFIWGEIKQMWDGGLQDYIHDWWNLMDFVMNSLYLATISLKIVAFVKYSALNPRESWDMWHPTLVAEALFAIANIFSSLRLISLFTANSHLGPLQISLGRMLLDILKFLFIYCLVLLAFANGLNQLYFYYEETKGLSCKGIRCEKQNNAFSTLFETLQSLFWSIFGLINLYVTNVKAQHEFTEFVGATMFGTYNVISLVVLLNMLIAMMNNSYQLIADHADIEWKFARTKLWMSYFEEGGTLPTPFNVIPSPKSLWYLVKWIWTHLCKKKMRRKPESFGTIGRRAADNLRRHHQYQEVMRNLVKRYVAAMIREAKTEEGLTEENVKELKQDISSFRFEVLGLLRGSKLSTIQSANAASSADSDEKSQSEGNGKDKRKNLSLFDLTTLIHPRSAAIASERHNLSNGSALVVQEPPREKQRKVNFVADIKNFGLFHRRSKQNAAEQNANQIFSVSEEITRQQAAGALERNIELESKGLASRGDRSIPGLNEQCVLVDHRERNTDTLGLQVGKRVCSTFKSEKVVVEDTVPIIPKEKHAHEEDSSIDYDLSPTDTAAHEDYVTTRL
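Incubation: 45 min room-temperature Fluo4 loading, 110 s read / System: HEK293 cells stably co-expressing mouse TRPC4beta and mu-opioid receptor / Signal: Fluo4 fluorescence, kinetic / Control set: buffer (low) and maximal DAMGO (high) / Measure: integrated baseline-normalised fluorescence ratio, converted to per-well B score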
TRPC6 act: mouse TRPC6 channel activators, primary screen, cell-based, HEK293, membrane potential dye. B-score at 10 µM. 0.13% of 310,000 active. HEK293-TRPC6 membrane potential dye fluorescence; stronger effect = higher value. Short transient receptor potential channel 6 (Mus musculus), Q61143;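 active = B-score of the integrated fluorescence ratio above library mean plus 3 SD, and starting fluorescence ratio within library mean plus 5 SD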;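 note: higher score means more depolarization so channel activation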
TRPC6 inhibitor: mouse TRPC6 channel inhibitors, primary screen, cell-based, HEK293, membrane potential dye; ACh-evoked depolarization; stronger effect = lower value; B-score at 10 µM; Short transient receptor potential channel 6 (Mus musculus), Q61143; 1.1% of 310,000 active;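 active = B-score under library mean minus 3 SD, initial fluorescence not abnormally high, positive integrated signal ratio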;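 note: B-score derived from integrated fluorescence ratio over the kinetic read; more negative B-score means stronger inhibition of depolarization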
TRPC4 inh: inhibitors of mouse TRPC4 channel, primary screen, Fluo4 calcium, HEK293 TRPC4beta/mu-opioid cells. 0.39% of 300,000 active. AID 2247, 2010. DAMGO-evoked Fluo4 calcium flux; stronger effect = lower value. B-score at 10 µM. Short transient receptor potential channel 4 (Mus musculus), Q9QUQ5;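 active = B-score over 3 SD under the library average, no early fluorescence shift, positive overall ratio signal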
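Test system – stable TRPC4beta/mu-opioid receptor HEK293 cells · Probe or stimulus – DAMGO, a submaximal dose followed by a maximal one · Dosing – one concentration per compound · Signal – Fluo4 calcium fluorescence by kinetic imaging, 5 s 1 Hz baseline · Evaluation – per-well B score of integrated baseline-normalized Fluo4 ratio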
TRPC4 PAM: positive allosteric modulators of TRPC4, primary screen, cell-based, mouse TRPC4beta, HEK293 mu-opioid, Fluo-4 calcium | DAMGO EC20, Fluo-4 Ca2+ flux; stronger effect = higher value | 0.42% of 310,000 active | B-score at 10 µM | Short transient receptor potential channel 4 (Mus musculus), Q9QUQ5;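 active = B-score of calcium response area above 5 SD of library B-scores, with initial fluorescence ratio within 5 SD of library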;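 note: B-score of integrated fluorescence ratio over time as area under calcium response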
TRPC4 sel inh 2: mouse TRPC4 off-target activity of TRPC6 inhibitors, second screen; shares compounds with TRPC6 inhibitor; HEK293 TRPC4/MOR, membrane potential dye fluorescence; channel activated by saturating DAMGO dose; inhibition, % at 10 µM; 42% of 920 active; AID 2776;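 active = compounds whose fluorescence signal differed from control wells by over 3 SD, either direction, in both duplicate plates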
TRPC4 spec: mouse TRPC4 modulation by TRPC6 hits, confirmation, selectivity assay for TRPC6 inhibitor project, cell-based, HEK293 TRPC4/mu-opioid, membrane potential dye. 61% of 920 active. activity change, negative = inhibition, % at 10 µM. membrane potential fluorescence. shares compounds with TRPC6 inhibitor;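 active = rise or fall in signal beyond 3 SD of buffer-only wells in both replicate plates, either sign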;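 note: integrated kinetic ratio of fluorescence range over baseline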
HEK293 MPD ctr 2-1: nonspecific membrane potential effects, parental HEK293, confirmation, counter-screen for TRPC6 inhibitor project, cell-based, second counter screen. parental HEK293 membrane potential dye fluorescence; maximal acetylcholine challenge after compound addition. shares compounds with TRPC6 inhibitor. AID 2779, 2010. signal change vs control, % at 10 µM. 31% of 920 active;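 active = membrane potential signal moving either way by over 3 SD of the maximum-effect control, in both duplicate plates, meaning non-specific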
HEK293 MPD ctr-1: membrane potential modulation in parental HEK293, confirmation, counter-screen for TRPC6 inhibitor project, cell-based; shares compounds with TRPC6 inhibitor; parental HEK293 membrane potential dye fluorescence; membrane potential signal change, % at 10 µM; 60% of 920 active;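 active = membrane potential signal shifting up or down by more than 3 SD of buffer-only wells, on both duplicate plates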
HEK293 MPD ctr-2: parental HEK293 membrane potential modulation, confirmation, counter-screen for TRPC6 modulator project, cell-based | shares compounds with TRPC6 inhibitor | membrane potential dye fluorescence | 51% of 2,400 active | membrane potential signal change, % at 10 µM;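 active = membrane potential signal moves up or down beyond 5 SD from buffer-only wells, on both duplicate plates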
HEK293 MPD ctr 2-2: second check of TRPC6 modulator effects in parental HEK293 cells | shares compounds with TRPC6 inhibitor | inhibition, % at 10 µM | AID 488926 | 14% of 2,400 active | membrane potential dye fluorescence; after compound, maximal acetylcholine stimulation;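 active = membrane potential signal drops by more than 5 SD from the mean control signal, in both duplicate plates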;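 note: plate controls were acetylcholine ECmax control wells for no effect and buffer only wells for full effect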
TRPC4/MOR mod: TRPC4 modulation by TRPC6 hit compounds, confirmation, selectivity assay for TRPC6 modulator project, cell-based, HEK293 TRPC4/mu-opioid, membrane potential dye, mouse | shares compounds with TRPC6 inhibitor | percent change from control (negative = decrease, positive = increase), % at 10 µM | 69% of 2,400 active | membrane potential fluorescence;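 active = membrane potential signal moved up or down beyond 5 SD of buffer control wells, in both duplicate plates, actives on both sides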;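 note: plate controls were assay buffer wells for no effect and DAMGO maximal-effect wells for full effect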
TRPC4 ctr inh 2: second selectivity test of TRPC6 modulators against mouse TRPC4; 55% of 2,400 active; inhibition, % at 10 µM; HEK293 TRPC4/mu-opioid, membrane potential dye fluorescence; stimulated with maximal-effect DAMGO; shares compounds with TRPC6 inhibitor; AID 488928;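 active = drop in membrane potential signal beyond 5 SD of the control wells in both duplicate plates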;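 note: TRPC4 counter screen for TRPC6 hits run under conditions tuned for TRPC6 not TRPC4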
TRPC6 block conf: mouse TRPC6 channel inhibitors, confirmation, HEK293 cells, membrane potential dye, duplicate | shares compounds with TRPC6 inhibitor | ACh-evoked depolarization | inhibition, % at 10 µM | 43% of 3,300 active;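 active = fluorescence ratio falls more than 5 SD below the full-stimulation control mean, in both duplicate runs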;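 note: integrated fluorescence ratio of peak minus minimum over baseline after agonist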
TRPC6 act confirm: mouse TRPC6 channel activators, confirmation, HEK293 cells, membrane potential dye, duplicate; shares compounds with TRPC6 inhibitor; HEK293-TRPC6 membrane potential dye fluorescence, FDSS; activation, % at 10 µM; 11% of 2,800 active;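 active = ratio signal rise beyond 5 SD above unstimulated control wells' mean, seen in both duplicate runs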;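 note: plate controls were buffer EC0 wells for no effect and acetylcholine ECmax response for full effect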
* = called active by the depositor; i = inactive; / = no result given. Hits are enriched below; roughly 2.3% of the tested compounds scored in any of these assays.

SMILES	TRPC4 act	TRPC6 act	TRPC6 inhibitor	TRPC4 inh	TRPC4 PAM	HEK293 MPD ctr-2	HEK293 MPD ctr 2-2	TRPC4/MOR mod	TRPC4 ctr inh 2	TRPC6 block conf	TRPC6 act confirm	others
COCCC(=O)N1CCCC(CCC(=O)NCc2ccc(F)c(F)c2)C1 (stereo not drawn)	i	i	i	i	i	/	/	/	/	/	/
CC(C)N1CCc2c(sc(NC(=S)NC(=O)c3ccccc3)c2C#N)C1	71*	48*	i	i	i	i	i	8.0%*	i	i	i
O=C(c1cc(=O)[nH]c2ccccc12)N(Cc1nnc(-c2ccccc2Cl)o1)C1CC1	i	i	i	i	i	/	/	/	/	/	/
CCOC(=O)N1CCN(Cc2nc(-c3ccc(Cl)cc3)no2)CC1	i	i	-8.9*	i	i	/	/	/	/	i	/	TRPC4 sel inh 2=i;TRPC4 spec=i;HEK293 MPD ctr 2-1=i;HEK293 MPD ctr-1=i
CN(C)CCOC(c1ccccc1)c1ccccc1 (tested in a mixture with another compound)	i	i	-5.2*	i	i	154%*	i	26%*	34%*	51%*	/
O=C1c2cccc3cccc(c23)C(=O)N1CCCN1CCN(c2ccc(F)cc2)CC1	i	i	-7.1*	i	i	i	i	-12%*	66%*	i	i
COCCCNc1ccnc2c(Cl)cccc12	i	i	-9*	i	i	-287%*	i	-44%*	48%*	i	i
CCC1=NN(C(=O)c2ccc(Cl)cc2)C(O)(c2ccccc2)C1 (stereo not drawn)	i	i	i	i	i	/	/	/	/	/	/
COCCN(CCOC)c1nc(S(=O)(=O)c2ccc(C)cc2)c(Cl)s1	i	i	-5.4*	i	i	106%*	i	24%*	i	i	/
CCCC[N+](CC#Cc1ccccc1)(CCCC)CCCS(=O)(=O)[O-]	i	i	i	i	i	/	/	/	/	/	/
COc1ccc(OC)c2sc(N(CCN(C)C)C(=O)c3ccc4ccccc4c3)nc12	i	i	-7.6*	i	12*	/	/	/	/	79%*	i	TRPC4 sel inh 2=i;TRPC4 spec=i;HEK293 MPD ctr 2-1=i;HEK293 MPD ctr-1=i
COC(=O)c1sccc1NC(=O)CSc1ccccc1N	i	i	i	i	i	/	/	/	/	/	/
COc1ccccc1N1CCN(C(=O)c2sc3ncnc(N4CCN(c5ccccn5)CC4)c3c2C)CC1	i	i	i	i	i	/	/	/	/	/	/
O=C(NC1CCCN(Cc2ccc(Cl)cc2)C1)c1ccnc(Cl)c1 (stereo not drawn)	i	i	i	i	i	/	/	/	/	/	/
OCC[C@@H]1C[C@H](O)[C@@H](O)[C@]2(OCc3ccccc32)O1	i	i	i	i	i	/	/	/	/	/	/
CCCCOc1ccc(Br)cc1CSC(=N)N	i	i	-6.9*	i	i	/	/	/	/	76%*	i	TRPC4 sel inh 2=18%*;TRPC4 spec=4.3%*;HEK293 MPD ctr 2-1=i;HEK293 MPD ctr-1=6.7%*
Cc1ccc(CNC(=O)C2CCCN(c3nc4ccsc4c(=O)s3)C2)cc1 (stereo not drawn)	i	i	i	i	i	/	/	/	/	/	/
O=C(CNCc1ccccc1)NC1C2CC3CC(C2)CC1C3 (stereo not drawn)	i	i	-5.8*	i	i	i	i	9.0%*	36%*	60%*	/
CC1CN(S(=O)(=O)c2ccc(C(=O)N(CCCN(C)C)c3nc4c(Cl)cccc4s3)cc2)CC(C)O1 (stereo not drawn)	i	i	-7.5*	i	i	i	i	-14%*	68%*	i	i
CCOc1cc(N2CCOCC2)c(OCC)cc1NC(=O)c1ccc(OC(C)C)cc1	i	i	i	i	i	/	/	/	/	/	/
COc1ccc2c(c1OC)C(=O)OC2n1c(O)c(N=NC(C)=O)c2ccccc21 (stereo not drawn)	i	i	i	i	i	/	/	/	/	/	/
COc1ccccc1C1CCN(C(=O)c2cccc([N+](=O)[O-])c2)CC1	i	i	i	i	i	/	/	/	/	/	/
COc1ccc(C(=O)N/N=C/c2ccccn2)cc1OC	i	i	-7*	i	i	-296%*	i	-50%*	40%*	38%*	i
CCN1CCCC(OC(=O)c2cc(-c3ccccc3Cl)nc3ccccc23)C1 (stereo not drawn)	i	i	-5.5*	i	22*	134%*	i	24%*	45%*	i	/
Cc1coc2c(C)c3oc(=O)c(CCC(=O)NCCC(=O)O)c(C)c3cc12	i	i	i	i	i	/	/	/	/	/	/
Cc1cc(C)n(C(=O)c2c([N+](=O)[O-])c(C)nn2C)n1	i	i	i	i	i	/	/	/	/	/	/

Screens (PubChem)
